High-throughput results deposited in PubChem BioAssay by several laboratories.
ARNT-TACC3 inh – disruptors of human ARNT/TACC3 interaction; Q9Y6A5; AID 623870; 390,000 tested, 0.66% active; inhibition, % at 9.99 µM; AlphaScreen His-ARNT PAS-B/GST-TACC3 binding, luminescence; TACC3 fragment carries E629A point mutation;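 active = mean inhibition of replicates at least 50% and at least half of replicates each reaching 50%; inconclusive = half or more replicates reach 50% but mean below 50%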
SR-BI uptake up – enhances SR-BI lipid uptake from DiI-HDL. 320,000 tested, 0.096% active. CHO ldlA[mSR-BI] cells, DiI-HDL uptake fluorescence, 3 h; 100 = double the neutral-control signal. activation, % at 12.5 µM;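 active = mean replicate activation of at least 60% and every replicate at or above 60%; inconclusive = mean or all-replicate condition met, but not both; inactive = mean below 60% and not all replicates reaching 60%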
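material = CHO ldlA[mSR-BI] cells | medium = Ham's F12 with 0.5% BSA, HEPES 25 mM, pH 7.4 | reagent = fluorescent DiI-HDL, 10 µg/mL final | compound dosing = single-point compound dose | incubation = 3 h, 37 °C | measured by = bottom-read fluorescence, 550/595 nm | measure = HDL uptake via cellular fluorescence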
NSD2 inh – blocks human histone methyltransferase NSD2; O96028; NSD2 peptide methylation, AlphaScreen, 120 min; inhibition, % at 12.5 µM; 310,000 tested, 0.54% active; in the data active = inhibition above about 50%
SR-BI HDL uptake – blocks mouse SR-BI lipid uptake from DiI-HDL | ldlA[mSR-BI] CHO cells, DiI-HDL uptake fluorescence, 3 h | inhibition, % at 12.5 µM | 320,000 tested, 0.96% active;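 active = mean replicate inhibition of at least 70% and a set share of replicates each scoring 70 or more; inconclusive = meets just one of the two criteria; inactive = fails both criteria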
sPLA2-III inh – Inhibits HGIII-sPLA2 liposome hydrolysis, primary screen | QFRET BODIPY PC-A2 liposome hydrolysis, fluorescence | inhibition, % at 12.2 µM | 370,000 tested, 0.56% active;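 active = inhibition above mean plus 3 SD of compounds lying within the high and low control bounds, cut at about 19% in these data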
XiGFP reactiv – activators of X-chromosome reactivation in mouse fibroblasts. 360,000 tested, 0.055% active. XiGFP mouse fibroblasts, % GFP-positive cells imaging, 3 d; cells co-treated with 5-aza-dC sensitizer; scaled so ellipticine positive control = 100%. activation, % at 7.58 µM;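 active = mean normalized replicate activation at least 10% and every replicate at or above 10%; inconclusive = only one of the two criteria met; inactive = mean below 10% and not all replicates reach 10%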
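System: 68-5-11 XiGFP fibroblast line; Timing: 3 days compound exposure; Compound dosing: one concentration, pinned; Benchmarks: positive control ellipticine, 6 µM final; Buffer or medium: DMEM containing 5-aza-dC.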
DiI quench – DiI fluorescence quenching in cell-free counter-screen; AC50, µM (titrated, usually from 35 µM); 470 tested, 20% active; cell-free DiI-HDL fluorescence quenching, 30 min; shares compounds with SR-BI HDL uptake; AID 540326;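 active = quenching, a falling signal, with AC50 below a set limit tied to the top valid dose, actives reach about 32 µM in these data; inconclusive = no clear call, values can overlap the other calls; inactive = rising signal, and the rest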
Numbers stand for hits; 0 = inactive; ? = inconclusive; - = no result given. In the library only some 2% were active in any assay of this set; here they are far more common.

SMILES | ARNT-TACC3 inh | SR-BI uptake up | NSD2 inh | SR-BI HDL uptake | sPLA2-III inh | XiGFP reactiv | DiI quench
C[C@@H]1CN([C@H](C)CO)C(=O)Cc2cc(NC(=O)C3CCCCC3)ccc2O[C@H]1CN(C)C(=O)Nc1cccc2ccccc12 | 0 | - | - | - | - | 0 | -
CC(=O)c1c(C(C)=O)c(C)n(-c2ccc(C)c(NC(=O)c3ccccc3Cl)c2)c1C | 0 | 0 | 0 | 79 | 0 | - | 0
Cn1c(CCNC(=O)c2ccco2)nc2cc(NC(=O)c3ccccc3Cl)ccc21 | - | 0 | 0 | 0 | 0 | 0 | -
O=S(=O)(c1ccccc1)c1cnc(-c2ccccc2)nc1N1CCCCC1 | 0 | 0 | 0 | ? | 0 | 0 | 0
Cc1cc(=O)oc2c3c(cc(OCC(=O)NCc4ccccc4)c12)OC(C)(C)CC3 | 0 | 0 | - | 80 | 0 | - | -
O=C(Nc1nc(-c2ccccn2)cs1)c1ccc2c(c1)OCCO2 | 50 | 0 | - | 0 | 0 | 0 | -
CCOC(=O)c1c(NC(=O)c2ccc(C)cc2)sc2c1CC(C)(C)OC2 | 0 | 0 | 0 | 0 | 0 | - | -
Cc1cc2oc(=O)cc(CN3CCN(C/C=C/c4ccccc4)CC3)c2cc1O | 0 | 0 | 0 | 75.6 | 0 | - | 0
C=Cc1ccc(Cn2c(C)c(C(=O)NCc3cccc([N+](=O)[O-])c3)sc2=O)cc1 | - | - | - | - | 0 | 0 | -
Cc1ccc2nc3c(c(C(=O)OCC(=O)N(C)C4CCS(=O)(=O)C4)c2c1)CCCC3 (configuration not stated) | 0 | 0 | 0 | 74 | 0 | 0 | 0
CCOC(=O)Cn1c(=O)oc2cc(S(=O)(=O)NCCc3ccc(OCC)c(OCC)c3)ccc21 | 0 | 0 | 0 | 0 | 0 | - | -
COc1ccc(-c2cc(-c3ccc(O)cc3)nc(N)c2C#N)cc1 | 0 | 0 | 0 | 0 | 0 | 0 | -
CC(=O)Nc1cc(-c2cccc(C(=O)N(C)C)c2)cn2c(-c3ccc(F)c(Cl)c3)cnc12 | - | - | 0 | - | 0 | 0 | -
CC1(c2ccccc2Br)NC(=O)N(CC(=O)N2CCc3ccccc3C2)C1=O (configuration not stated) | 0 | 0 | 0 | 0 | 0 | 0 | -
CC(=O)Nc1cc(NC(C)=O)cc(C(=O)OCC(=O)N(c2ccccc2)C2CCS(=O)(=O)C2)c1 (configuration not stated) | 0 | 0 | 0 | 0 | 0 | 0 | 0
CC(C)=C1CCC(C)CC1=NNC(N)=S (configuration not stated) | 0 | 0 | 0 | 0 | 0 | 0 | -
CC(Sc1nc2cc([N+](=O)[O-])ccc2n1-c1ccc(F)cc1)C(=O)NCc1ccc2c(c1)OCO2 (configuration not stated) | 0 | 0 | 0 | 81.9 | 0 | 0 | 0
CSc1ncccc1C(=O)OCC(=O)NC1CCCCC1 | 0 | 0 | 0 | 0 | 0 | 0 | -
CC(NC(=O)c1cc2c(=O)n3ccccc3nc2n(CC2CCCO2)c1=N)c1ccccc1 (configuration not stated) | 0 | 0 | 0 | 0 | 0 | 0 | -
O=C(Cn1nnc(N2CCCC2)n1)N/N=C/c1ccc(Cl)cc1 | 0 | 0 | 0 | 0 | 0 | 0 | -
NNC(=O)c1oc2nc(-c3ccco3)cc(-c3ccco3)c2c1N | - | - | 0 | - | 0 | 0 | -
O=C1C2C3C=CC(C3)C2C(=O)N1c1cccc(N2C(=O)C3C4C=CC(C4)C3C2=O)n1 (configuration not stated) | 0 | 0 | 0 | 0 | 0 | - | 0
COc1ccc(/C=N/NC(=O)C(=O)Nc2ccccn2)cc1OC | 0 | 0 | 0 | 0 | 0 | - | -
O=C([C@@H]1[C@@H](CO)[C@@H]2Cn3c(ccc(-c4ccccc4F)c3=O)[C@@H]2N1CC1CC1)N1CCCCC1 | 0 | - | - | - | - | 0 | -
Cc1nn(Cc2ccccc2)c(C)c1NC(=O)c1cc2nc(-c3ccco3)cc(C(F)(F)F)n2n1 | 0 | 0 | 0 | 83 | 0 | - | 0
SMILES | ARNT-TACC3 inh | SR-BI uptake up | NSD2 inh | SR-BI HDL uptake | sPLA2-III inh | XiGFP reactiv | DiI quench
CCCCCCC(=O)Nc1nc(C)c(-c2csc(Nc3ccc(Cl)cc3)n2)s1 | 0 | 0 | - | 120 | - | - | 1.1µM
COc1ccc(-c2ccc([C@H]3[C@H](CO)N4C(=O)CN(C(=O)c5ccccc5)C[C@@H]34)cc2)cc1 | - | - | - | - | - | 0 | -
Cc1cccc(Nc2ccccc2C(=O)OCC(=O)N(C)C2CCS(=O)(=O)C2)c1C (configuration not stated) | 0 | 0 | 0 | 73 | 0 | - | 0
CCCCC(=O)Nc1nc(C)c(-c2csc(Nc3ccccc3OC)n2)s1 | 0 | 0 | - | 0 | 0 | 0 | -
CCC(C)c1ccccc1N1CC(C(=O)N2CCN(S(=O)(=O)c3cccc([N+](=O)[O-])c3)CC2)CC1=O (configuration not stated) | - | 0 | 0 | 0 | 0 | 0 | 0
O=C(Nc1ccc(Br)c2ccccc12)c1ccc2ccccc2c1O | 0 | 0 | 0 | 0 | 0 | 0 | -
CCN(C(=O)COC(=O)c1c(C)c(-c2ccccc2)nc2ccccc12)C1CCS(=O)(=O)C1 (configuration not stated) | 0 | 0 | 0 | 75 | 0 | 0 | 0
CCNC(=O)c1c(NC(=O)c2cc(-c3cc(C)cc(C)c3O)n[nH]2)sc2c1CCCC2 | 0 | 0 | - | ? | 0 | 0 | 0
Cc1ccc(S(=O)(=O)NC2=NCN(C)CN2)cc1[N+](=O)[O-] | 0 | 0 | 0 | 0 | 0 | 0 | -
C=CCNC(=O)c1ccccc1NC(=O)C1CCN(S(=O)(=O)c2ccc(SC)cc2)CC1 | 0 | - | 0 | - | 0 | 0 | -
O=C(COC(=O)/C=C/c1ccco1)NCc1ccc(Cl)cc1Cl | 0 | 0 | 0 | 0 | 0 | 0 | -
COc1ccccc1-c1ccc([C@@H]2[C@H](CO)N(C(C)=O)C23CN(C(C)=O)C3)cc1 | - | - | - | - | - | 0 | -
COc1ccccc1NC(=O)CN1CCN(CC(=O)Nc2ccc(OCc3ccccc3)cc2)CC1 | 0 | 0 | 0 | 0 | 0 | - | 0
CS(=O)(=O)N(CC(=O)NCC1CCCO1)c1ccc(F)c(Cl)c1 (configuration not stated) | 0 | 0 | 0 | 0 | 0 | - | -
CCn1c(COc2c(C)cccc2C)nnc1SCC(=O)N1CCN(c2ccccc2)CC1 | 0 | 0 | 0 | 79.0 | 0 | - | 0
Cc1cc(=O)n(-c2ccccc2Cl)[nH]1 | 0 | 0 | 0 | 0 | 0 | 0 | -
